# ChEMBL document CHEMBL3351933, “Indimicins A-E, Bisindole Alkaloids from the Deep-Sea-Derived Streptomyces sp. SCSIO 03032” (J Nat Prod, 2014)
# Activity calls are given as the source filed them. The calls are words filed in the database; no cut-off is given here.
# Legend:
# [1] = test system: NCI-H460; assay: Cytotoxicity against human NCI-H460 cells by SRB assay; type: functional, cell-based
# How it was run: (§1)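 Sulforhodamine B (SRB) cytotoxicity assay, following an earlier published protocol, run in vitro against a four-line human tumor panel: HepG2 (hepatocellular liver carcinoma), MCF7 (breast adenocarcinoma), NCI-H460 (non-small-cell lung cancer) and SF268 (glioma). IC50 values reported in μM.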
# [2] = test system: HepG2; assay: Cytotoxicity against human HepG2 cells by SRB assay; type: functional, cell-based; how it was run: as §1
# [3] = test system: Escherichia coli; assay: Antimicrobial activity against Escherichia coli ATCC 25922 by the broth microdilution method; type: functional
# [4] = test system: Bacillus subtilis; assay: Antimicrobial activity against Bacillus subtilis SCSIO BS01 by the broth microdilution method; type: functional
# [5] = test system: Staphylococcus aureus; assay: Antimicrobial activity against Staphylococcus aureus ATCC 29213 by the broth microdilution method; type: functional
# [6] = test system: MCF7; assay: Cytotoxicity against human MCF7 cells by SRB assay; type: functional, cell-based; how it was run: as §1
# [7] = test system: Bacillus thuringiensis; assay: Antimicrobial activity against Bacillus thuringiensis SCSIO BT01 by the broth microdilution method; type: functional
# [8] = test system: Candida albicans; assay: Antimicrobial activity against Candida albicans ATCC10231 by the broth microdilution method; type: functional
MIC [3] [µg/mL],MIC [4] [µg/mL],MIC [5] [µg/mL],MIC [7] [µg/mL],MIC [8] [µg/mL],SMILES,inhibition [1],inhibition [2],IC50 [6] [µM]
> 128,> 128,> 128,> 128,> 128,CN1c2ccc(Cl)cc2[C@@]2(C)c3c[nH]cc3-c3c([nH]c4ccc(Cl)cc34)[C@@H]12,inactive,inactive,> 10
> 128,> 128,> 128,> 128,> 128,Cc1[nH]cc2c1-c1c([nH]c3ccc(Cl)cc13)[C@H]1N(C)c3ccc(Cl)cc3[C@@]21C,inactive,inactive,> 10
> 128,> 128,> 128,> 128,> 128,CN1c2ccc(Cl)cc2[C@@]2(C)c3cn(C)cc3-c3c([nH]c4ccc(Cl)cc34)[C@@H]12,inactive,inactive,> 10
> 128,> 128,> 128,> 128,> 128,CN1C[C@](C)(c2cn(C)cc2-c2c[nH]c3ccc(Cl)cc23)c2cc(Cl)ccc21,inactive,inactive,> 10

# Continued, compound first:
SMILES,MIC [3] [µg/mL],MIC [4] [µg/mL],MIC [5] [µg/mL],MIC [7] [µg/mL],MIC [8] [µg/mL],inhibition [1],inhibition [2],IC50 [6] [µM]
Cc1c2c(cn1C)[C@]1(C)c3cc(Cl)ccc3N(C)[C@@H]1c1[nH]c3ccc(Cl)cc3c1-2,> 128,> 128,> 128,> 128,> 128,inactive,inactive,10
COC(=O)c1c(-c2c[nH]c3ccc(Cl)cc23)c(-c2c[nH]c3ccc(Cl)cc23)c(C(=O)OC)n1C,> 128,> 128,> 128,> 128,> 128,inactive,inactive,> 10
COC(=O)c1c(-c2c[nH]c3ccc(Cl)cc23)c(-c2c[nH]c3ccc(Cl)cc23)cn1C,> 128,> 128,> 128,> 128,> 128,inactive,inactive,> 10
